This is one part of a sample in which hits are shown more often than they occur.
T cruzi HTS: intracellular Trypanosoma cruzi inhibition. intracellular Trypanosoma cruzi in host cells, plate reader. activity score (inhibition), % at 5.01 µM. 22,000 tested, 4.9% active; in the data active = activity score above about 55%; inconclusive = no clear call, values can overlap the other calls;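 note: parasites and compound incubated about four days before reading; 0% = median of neutral control wells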
A1 apoptosis 2: blocks A1, raising caspase activity. MEF A1-2A-BIM cells, caspase-Glo luminescence, 3 h; percent of clofoctol response, DMSO zero. caspase activation, % (no concentration beside the values). 24,000 tested, under 10 active. AID 2465; in the data active = caspase activation above about 5.9%; inconclusive = no clear call, values can overlap the other calls; inactive = below about 2.2%
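Material: mouse embryonic fibroblasts co-expressing A1 and BIM (A1-2A-BIM), primed for A1 dependence / Quantity: 2500 cells/well / Buffer or medium: RPMI-1640 growth medium with 10% FBS / Doses: 50 nL compound per well, pinned / Schedule: 3 h compound exposure at 37 °C / Signal: Caspase-Glo luminescence (DEVD substrate) / Measure: Caspase-3/7 activation, seen as rise in luminescence signal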
INS-1E ATP HTS: INS-1E beta cell protection from cytokine death; INS-1E cytokine-induced death, ATP luminescence, 48 h; normalised: neutral wells 0, positive control 100; protection from cytokine-induced ATP loss, % at 10 µM; 20,000 tested, 0.1% active; AID 488910;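 active = mean replicate protection from cytokine-induced ATP loss at least 50% and at least 75% of replicates each reaching 50%; inconclusive = meets only one of the two criteria, mean or replicate share; inactive = fails both the mean and replicate share criteria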
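assay system = INS-1E rat insulinoma cells | amount = 8000 cells per well | medium = phenol-red-free RPMI with 5% fetal bovine serum | doses = one compound concentration, pin transfer | timing = 48 h cytokine plus compound treatment, 10 min reagent incubation | also added = IL-1β, TNF-α and IFN-γ cytokine mix | signal = CellTiter-Glo luminescence measuring cellular ATP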
Starred values were filed as active, the others as inactive.

For C[C@@H]1CN([C@@H](C)CO)C(=O)Cc2cc(NC(=O)Cc3cn(C)c4ccccc34)ccc2O[C@@H]1CN(C)Cc1ccncc1 the results were T cruzi HTS 64.8*, A1 apoptosis 2 0.2 and INS-1E ATP HTS -9.2.
For C[C@@H]1CN([C@@H](C)CO)C(=O)c2cccc(NC(=O)C3CCCCC3)c2O[C@H]1CN(C)Cc1ccc(Oc2ccccc2)cc1 the results were T cruzi HTS 65.6* and INS-1E ATP HTS -94.7.
For C[C@@H]1CN([C@H](C)CO)C(=O)c2cccc(NC(=O)c3nc4ccccc4s3)c2O[C@H]1CN(C)CC1CCCCC1 the results were T cruzi HTS 58.3*, A1 apoptosis 2 0.0 and INS-1E ATP HTS -8.3.
O=C(c1ccccc1)N1Cc2ccccc2[C@@H]2OC(c3ccc(OCCCO)cc3)=N[C@]2(CCS(=O)(=O)c2ccccc2)C1=O was read as A1 apoptosis 2 0.5.
`COc1ccc(S(=O)(=O)N(C)C[C@H]2Oc3ccc(NC(=O)Nc4ccc(C(F)(F)F)cc4)cc3CC(=O)N([C@@H](C)CO)C[C@H]2C)cc1` gave T cruzi HTS 64.5*, A1 apoptosis 2 0.0 and INS-1E ATP HTS -12.2.
C[C@H]1CN([C@@H](C)CO)C(=O)c2cccc(NC(=O)Nc3ccc(C(F)(F)F)cc3)c2O[C@@H]1CN(C)C(=O)Nc1ccc(C(F)(F)F)cc1 was read as T cruzi HTS 46.7, A1 apoptosis 2 -0.2 and INS-1E ATP HTS -58.4.
`C[C@@H]1CN([C@@H](C)CO)C(=O)c2cccc(NC(=O)c3ccncc3)c2O[C@H]1CN(C)Cc1ccc(C(F)(F)F)cc1` gave T cruzi HTS 77.3*, A1 apoptosis 2 -0.3 and INS-1E ATP HTS 4.1.
O=C(N/N=C/c1ccc(OCc2ccccc2)cc1O)c1ccccn1 was read as A1 apoptosis 2 -7.7.
`O=C(NO)c1ccc(C(=O)N/N=C/c2ccc[nH]2)cc1` gave T cruzi HTS -2.8 and INS-1E ATP HTS -3.9.
For C[C@@H]1CN([C@H](C)CO)C(=O)c2cccc(NC(=O)c3nc4ccccc4s3)c2O[C@@H]1CN(C)Cc1ccc(Cl)c(Cl)c1 the results were T cruzi HTS 7.8 and INS-1E ATP HTS -28.3.
C[C@@H]1CN([C@H](C)CO)C(=O)c2cccc(NC(=O)Nc3ccc(C(F)(F)F)cc3)c2O[C@H]1CN(C)C(=O)Nc1cccc2ccccc12 was read as T cruzi HTS -4.2, A1 apoptosis 2 -0.5 and INS-1E ATP HTS -16.6.
For C[C@H](CO)N1C[C@H](C)[C@@H](CN(C)S(=O)(=O)c2ccccc2)Oc2c(NC(=O)c3nc4ccccc4s3)cccc2C1=O the results were T cruzi HTS 41.9 and INS-1E ATP HTS 0.8.
For O=C(N/N=C/c1nccs1)c1ccccn1 the results were T cruzi HTS -25.3, A1 apoptosis 2 -0.8 and INS-1E ATP HTS -87.2.
For O=C(N/N=C/c1cccnc1Br)c1ccccc1O the results were T cruzi HTS -13.0 and INS-1E ATP HTS -30.0.
For C[C@@H]1CN([C@H](C)CO)C(=O)Cc2cc(NS(=O)(=O)c3ccc(F)cc3)ccc2O[C@H]1CN(C)Cc1ccc(Cl)c(Cl)c1 the results were T cruzi HTS 77.0* and INS-1E ATP HTS -25.0.
C[C@H](CO)N1C[C@H](C)[C@H](CN(C)C)Oc2ncc(-c3ccc(F)cc3)cc2C1=O was read as T cruzi HTS 64.7* and A1 apoptosis 2 0.4.
O=C(CCCCCC(=O)N/N=C/C1=CCCCC1)NO was read as A1 apoptosis 2 0.9.
C[C@@H]1CN([C@H](C)CO)C(=O)Cc2cc(NC(=O)Cc3ccccc3)ccc2O[C@@H]1CN(C)Cc1ccc(Cl)c(Cl)c1 was read as T cruzi HTS 76.3*, A1 apoptosis 2 -0.6 and INS-1E ATP HTS -74.9.
C[C@@H]1CN([C@@H](C)CO)C(=O)c2cccc(NC(=O)c3nc4ccccc4s3)c2O[C@@H]1CN(C)Cc1ccccc1 was read as T cruzi HTS 35.5 and INS-1E ATP HTS -49.1.
C[C@H]1CN([C@@H](C)CO)C(=O)Cc2cc(NC(=O)Nc3cccc4ccccc34)ccc2O[C@@H]1CN(C)CC1CC1 was read as T cruzi HTS -10.1, A1 apoptosis 2 0.5 and INS-1E ATP HTS 15.3.
`C[C@@H]1CN([C@@H](C)CO)C(=O)c2cc(NC(=O)Nc3ccc4c(c3)OCO4)ccc2O[C@H]1CN(C)Cc1ccc(C(=O)Nc2ccccc2N)cc1` gave T cruzi HTS 54.9, A1 apoptosis 2 0.1 and INS-1E ATP HTS -18.7.
For COC(=O)[C@]1(Cc2ccccc2CN=[N+]=[N-])N=C(c2ccc(OCCCO)cc2)O[C@@H]1c1ccccc1N=[N+]=[N-] the results were A1 apoptosis 2 -0.4.
`O=C(N/N=C/c1cc(Cl)cc(Cl)c1O)c1ccccn1` gave T cruzi HTS 71.0*, A1 apoptosis 2 -2.5 and INS-1E ATP HTS -63.3.
For COc1ccc(S(=O)(=O)N(C)C[C@H]2Oc3ccc(NS(=O)(=O)c4ccc(C)cc4)cc3CC(=O)N([C@@H](C)CO)C[C@H]2C)cc1 the results were T cruzi HTS 53.1 and INS-1E ATP HTS 0.0.
`C[C@@H]1CCCCO[C@@H](CN(C)S(=O)(=O)c2ccc(Cl)cc2)[C@H](C)CN([C@H](C)CO)C(=O)c2cc(NC(=O)NC3CCCCC3)ccc2O1` gave A1 apoptosis 2 0.5.
`Cc1noc(C)c1S(=O)(=O)Nc1ccc2c(c1)CC(=O)N([C@@H](C)CO)C[C@@H](C)[C@@H](CN(C)Cc1ccc(C(=O)Nc3ccccc3N)cc1)O2` gave T cruzi HTS 71.0* and INS-1E ATP HTS -4.7.
Screening C[C@H]1CN([C@@H](C)CO)C(=O)Cc2cc(NC(=O)Cc3ccccc3)ccc2O[C@H]1CN(C)Cc1ccc(-c2ccccc2)cc1 returned T cruzi HTS 47.3, A1 apoptosis 2 1.0 and INS-1E ATP HTS -14.7.
C[C@@H]1CN([C@H](C)CO)C(=O)c2cccc(NC(=O)c3nc4ccccc4s3)c2O[C@H]1CN(C)Cc1ccc(C(F)(F)F)cc1 was read as T cruzi HTS 61.6* and INS-1E ATP HTS -60.1.
Screening C[C@@H]1CN([C@H](C)CO)C(=O)Cc2cc(NC(=O)C3CCCCC3)ccc2O[C@H]1CN(C)Cc1ccc(C(F)(F)F)cc1 returned T cruzi HTS 58.0* and INS-1E ATP HTS -11.8.
For C[C@@H]1CN([C@@H](C)CO)C(=O)c2cc(NC(=O)Nc3ccc4c(c3)OCO4)ccc2O[C@@H]1CN(C)Cc1ccc(C(=O)Nc2ccccc2N)cc1 the results were T cruzi HTS 46.1 and INS-1E ATP HTS 4.4.
Screening C[C@@H]1CN([C@H](C)CO)C(=O)c2cccc(NC(=O)Nc3ccccc3)c2O[C@@H]1CN(C)Cc1ccc(Cl)c(Cl)c1 returned T cruzi HTS 30.5 and INS-1E ATP HTS -54.9.
For C[C@H](CO)N1C[C@H](C)[C@H](CN(C)Cc2ccc(-c3ccccc3)cc2)Oc2c(NC(=O)C3CC3)cccc2C1=O the results were T cruzi HTS -13.2, A1 apoptosis 2 1.7 and INS-1E ATP HTS -24.7.
COc1cc(Cl)c(/C=N/NC(=O)c2ccc(C(=O)NO)cc2)c(Cl)c1OC was read as T cruzi HTS 16.3, A1 apoptosis 2 -0.3 and INS-1E ATP HTS 32.4.
For C=CCOC(=O)[C@H]1[C@@H]2C(=O)O[C@@H](c3ccccc3)[C@@H](c3ccccc3)N2[C@@H](c2ccc(OCCOC(=O)[C@@H]3C[C@@H]4C(=O)N5CCC[C@H]5C(=O)N4[C@@H]3c3cccc(OCCO)c3)cc2)[C@]12C(=O)Nc1ccc(I)cc12 the results were A1 apoptosis 2 0.6.
